High-throughput results: PubChem, several laboratories
This excerpt belongs to a sample that is enriched for hits.
HEK293 NFkB inh: inhibitors of the PMA/ionomycin-induced NF-kB reporter in HEK293 cells; HEK-293 NF-kB luciferase reporter, luminescence; inhibition, % at 3 µM; hit rate 0.21% among 62,000;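 active = inhibition above the mean of all tested compounds plus 3 SD, cut at about 40% in these data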;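 also: 0% = stimulated DMSO wells and 100% = 10 µM reference inhibitor 5653914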
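Timing: 1 h pretreatment, 16 h stimulation, 37 °C; system: HEK-293 cells with stable firefly luciferase reporter driven by four HIV NF-kB elements; doses: 3 µM once, 0.30% DMSO; measured by: luciferase luminescence; control set: DMSO and 10 µM reference inhibitor; repeats: single test; reagent: PMA plus ionomycin mix as NF-kB-activating stimulus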
D1 allo mod: allosteric modulators of human D1 dopamine receptor | P21728 | HEK293 D1, CRE-luciferase, dopamine EC30 potentiation; actives deviate in either direction | B-score at 10 µM | hit rate 5.9% among 58,000 | AID 641;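 active = luminescence count or its row- and column-corrected plate score outside the 99.7% band of the plate's sample wells, on either side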
Target sequence (P21728 whole entry, looked up): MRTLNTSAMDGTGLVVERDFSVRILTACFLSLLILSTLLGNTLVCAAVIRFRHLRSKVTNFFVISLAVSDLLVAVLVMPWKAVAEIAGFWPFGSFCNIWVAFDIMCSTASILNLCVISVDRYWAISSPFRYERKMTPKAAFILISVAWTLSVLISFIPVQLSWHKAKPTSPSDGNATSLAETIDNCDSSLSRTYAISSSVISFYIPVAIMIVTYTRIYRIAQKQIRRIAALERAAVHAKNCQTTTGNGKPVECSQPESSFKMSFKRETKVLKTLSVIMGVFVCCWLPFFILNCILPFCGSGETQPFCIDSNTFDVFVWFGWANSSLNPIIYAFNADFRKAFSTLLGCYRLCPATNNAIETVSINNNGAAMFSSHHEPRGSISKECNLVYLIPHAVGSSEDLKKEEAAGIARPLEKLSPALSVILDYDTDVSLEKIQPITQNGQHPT
hDAT+cocaine: human DAT dopamine uptake with cocaine, either direction; Q01959; LLC-PK1 hDAT cells, [14C]-dopamine uptake with cocaine IC80; actives deviate in either direction; B-score at 10 µM; hit rate 1.3% among 110,000; AID 449768;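 active = Z score or B-score, a plate-position-corrected score, falls beyond the plate's 99.7% confidence bounds, in either direction; inactive = both scores lie inside the 99.7% bounds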;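 also: scored against the spread of the other compound wells on the same plate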
AP ELISA ortho: orthogonal test for alternative complement pathway inhibitors | Human serum alternative complement pathway, LPS-coated ELISA, C3 deposition; tested in compound mixtures | inhibition, % at 5 µM | hit rate 0.08% among 62,000;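 active = inhibition above 30% in each of the two pooled mixtures holding the compound, so the lower value exceeds 30%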;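 also: 0% = serum in Mg-EGTA without compound and 100% = EDTA serum blank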
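Medium: diluted human serum in Mg2+-EGTA GVB++. Assay system: human serum complement alternative pathway, C3 deposition onto LPS. Also added: Plate-bound LPS. Technique: Anti-C3 ELISA, OD 450 nm. Measure: percent inhibition. Incubation: 1 h at 37 °C. Dosing: 5 µM each compound, pools of ten, 50 µM per pool.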
Ec RNAP inh: blocks E. coli RNA polymerase transcription | fluorescence transcription assay | inhibition, %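 (tested at 10 µM)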 | hit rate 0.2% among 62,000 | AID 559; in the data active = inhibition above about 20%;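 also: 0% = enzyme without compound and 100% = no enzyme blank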
The depositor's hits bear a star; . = not tested or not shown.

SMILES | HEK293 NFkB inh | D1 allo mod | hDAT+cocaine | AP ELISA ortho | Ec RNAP inh
Cc1ccc(-c2nc(-c3ccccc3)no2)c(Cl)c1 | 24 | -8.7* | 0.097 | 25 | 3
CC1CCc2c(sc3ncnc(NCCN4CCOCC4)c23)C1 (stereo unspecified) | -2 | . | -0.22 | 1 | 4
COc1cc(CC(NC(C)=O)C(=O)NC2CCN(c3nc(C)cc(C)c3C#N)CC2)cc(OC)c1 (stereo unspecified) | 56* | 1 | . | 14 | 9
Cc1cc(NC(=O)CSc2nc3c(c(=O)n2Cc2ccccc2)SC(C)C3)no1 (stereo unspecified) | 6 | 5.5* | 0.096 | -3 | 7
COc1ccc(C2C3=C(CCCC3=O)Nc3nc(-c4cc(OC)c(OC)c(OC)c4)nn32)cc1OC (stereo unspecified) | 1 | -3* | 4* | 14 | 2
Cc1ccc(-n2ncc3c(N4CCN(c5ccccc5)CC4)ncnc32)c(C)c1 | . | -4* | 0.066 | 6 | 9
CCOC(=O)c1ccc(NC(=O)C2CCN(S(=O)(=O)c3ccccc3)CC2)cc1 | 1 | -1.3 | 0.79 | 7 | 12
Cc1nn(-c2ccccc2)c(C)c1NC(=O)c1cccs1 | 11 | -0.11 | 0.35 | -11 | -8
C=C(C)Cn1c(CCCNC(=O)C(C)(C)C)nc2ccccc21 | 14 | -0.34 | -9.3* | 13 | 6
COc1ccc(C(=O)c2coc3ccc(O)c(CN4CCCCC4)c23)cc1 | 8 | -0.46 | 3.5* | -14 | -9
CC(=O)c1ccc(NC(=O)Nc2cccc(Cl)c2)cc1 | . | . | -3.9* | . | .
Cn1c(-c2ccc3c(c2)OCO3)cnc1NCc1ccc(Cl)cc1 | 1 | -4.3* | -0.088 | -4 | 4
CC1(C(=O)NCCCNc2ncc(C(F)(F)F)cc2Cl)C=CC2(CCCCC2)N1C(=O)c1ccccc1 (stereo unspecified) | . | . | -0.34 | . | .
CCN(CC)c1ccc(NC(=O)c2ccccc2F)cc1 | -28 | -5* | 1 | 6 | 8
Cc1ccc(Cl)cc1NC1=C/C(=N\S(=O)(=O)c2cccs2)c2ccccc2C1=O | . | . | -3.5* | . | .
O=C(NCc1cccs1)C(Cc1ccccc1)n1cccc1 (stereo unspecified) | 4 | 0.081 | -1.1 | -7 | 23*
CCCCN(CC)Cc1ccc(CNC(=O)Nc2ccccc2)o1 | . | . | -2.5* | . | .
CC1CN(S(=O)(=O)c2cccc(-c3csc(-c4ccccc4)n3)c2)CC(C)O1 (stereo unspecified) | . | . | 2.4* | . | .
CCOC(=O)c1c(-c2ccco2)csc1N | 7 | 0.13 | 2.1* | -5 | 13
C#CCSc1nnc(C)c(C)n1 | . | . | 0.0032 | . | .
CCCCCn1c2nc3ccccc3nc2c2c(=O)n(CC3CCCO3)c(C)nc21 (stereo unspecified) | 6 | 1.1 | . | 16 | -1
Cc1cccc(NC(=O)c2cc(-c3ccco3)nc3ccccc23)n1 | 18 | -3.7* | -0.54 | 24 | -3
CCCc1cc(C(=O)NC2CCCC2)no1 | -13 | 0.12 | -0.012 | 40* | -4
Cn1c(=O)c2c(SCC(=O)N3CCC(Cc4ccccc4)CC3)nc(C3CC3)nc2n(C)c1=O | 21 | -5.7* | . | 3 | 12
O=C(Nc1ccc(Cl)cc1)OCCn1nnnc1C(c1ccccc1Cl)N1CCOCC1 (stereo unspecified) | . | . | 0.45 | . | .
SMILES | HEK293 NFkB inh | D1 allo mod | hDAT+cocaine | AP ELISA ortho | Ec RNAP inh
Cn1c(=O)c2cc(S(=O)(=O)NCCC(=O)NC3CCCCCCC3)ccc2n(C)c1=O | 15 | -3.6* | -0.095 | 5 | 2
O=C(Nc1nccs1)C1CC(=O)N(c2ccccc2Cl)C1 (stereo unspecified) | . | . | -0.27 | . | .
Cc1cccc(-c2noc(CN(C(=O)c3ccc(Br)o3)C(C)C)n2)c1 | 10 | -0.98 | 1.8* | 11 | -7
O=C(O)/C=C/c1ccc(O)c(O)c1 | . | 0.95 | -1.2 | 5 | 21*
Cc1ccc(-c2nnc(NC3CCCCC3)c3ccccc23)cc1S(=O)(=O)N1CCN(C)CC1 | . | . | 1.9* | . | .
O=C(c1ccc2c(=O)n3c(nc2c1)CCCCC3)N1CCN(C(c2ccccc2)c2ccccc2)CC1 | . | . | -4.1* | . | .
COC(=O)C1=C[C@@H](C(=O)OC)[C@@H]2C3=C(C(=O)[C@@]2(C)NC(=O)c2ccccc2)[C@H](C)C(C(=O)OC)=C(C(=O)OC)[C@@H]3C1 | . | . | 0.87 | . | .
CON(C)c1nc(OCCNC(=O)OCc2ccc(Cl)cc2Cl)nc(N(C)C)n1 | 8 | 0.016 | -0.0084 | -5 | 5
COC(=O)CSc1nnc(-c2ccoc2C)n1-c1ccc(C)cc1 | 0 | 1.1 | 0.23 | -5 | 4
CC(C)Cc1nnc(NC(=O)c2ccc([N+](=O)[O-])cc2)s1 | . | . | 0.14 | . | .
O=c1oc(-c2ccc(Br)o2)nc2ccccc12 | . | . | -2 | . | .
CCOC(=O)c1ccccc1NC(=O)c1ccccc1SC | 25 | -0.046 | -0.65 | 10 | 8
C#CCNC(=O)C1=C[C@H](c2ccc(C(F)(F)F)cc2)[C@@H](CCCO)[C@H](OCC)O1 | . | . | 0.66 | . | .
Cc1cccc(-c2nnc(SCC#N)n2-c2ccccc2)c1 | -5 | -0.63 | 0.22 | -6 | 1
CSc1cccc(NC(=O)c2ccco2)c1 | -1 | -0.32 | 0.21 | 3 | -2
COc1ccc(OCC(=O)N2CCN(C(=O)c3cccc4ccccc34)CC2)cc1 | . | -0.26 | -0.32 | . | 4
CCO[C@H]1OC(C(=O)N2CCN(Cc3ccc4c(c3)OCO4)CC2)=C[C@@H](c2ccc(C(F)(F)F)cc2)[C@@H]1CCCO | . | . | -0.53 | . | .
Cc1nc2sc(C(c3ccc(Cl)cc3)N3CCN(c4ccccc4F)CC3)c(O)n2n1 (stereo unspecified) | 17 | 0.95 | 2 | -5 | 9
CC(C)c1ccc(OCc2nc(-c3ccccn3)no2)c(Br)c1 | -40 | -2 | -0.75 | 9 | 9
CCCNC(=O)C(Cc1ccccc1)NS(=O)(=O)c1ccc2c(c1)CCC(=O)N2 (stereo unspecified) | 8 | 1.1 | -2.2* | 0 | 0
COCCNc1nc(-c2cc(-c3ccc(Cl)cc3)on2)cc(C(C)C)n1 | . | . | 0.054 | . | .
